A selection: hits, their analogues and other compounds. The true share with any hit is near 4.7%.
aSyn 5UTR inh: MLPCN primary screen, SNCA 5' untranslated region; inhibition, % (tested at 7.5 µM); actives 0.82% (n = 300,000); AID 1813; alpha-synuclein 5'UTR reporter, inhibitor activity; in the data active means inhibition above about 60%; inconclusive means no clear call, values can overlap the other calls;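 further: H4 neuroglioblastoma cells stably carrying SNCA 5'UTR luciferase fusion; 0% = DMSO wells and 100% = positive control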
IMP-1 inhibitor: blocks Pseudomonas aeruginosa IMP-1 metallo-beta-lactamase; purified IMP-1, nitrocefin hydrolysis, epi-absorbance fluorescence; inhibition, % at 5.6 µM; actives 0.45% (n = 290,000); AID 1556;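 active means inhibition above the mean plus 3 SD of all compounds in the same screening run, cut at about 4.5% in these data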;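 further: 0% = IMP-1 with DMSO and 100% = DMSO wells lacking enzyme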
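assay system = purified recombinant IMP-1 metallo-beta-lactamase enzyme | schedule = 15 min preincubation plus 25 min reaction at 25 °C | signal = Epi-absorbance fluorescence, 480 nm excitation, 530 nm emission | read-out basis = percent inhibition from optical density relative to buffer-blank wells | controls = IMP-1 with DMSO as 0%, enzyme-free DMSO as 100%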
VIM-2 inhibitor: blocks Pseudomonas aeruginosa VIM-2 metallo-beta-lactamase; actives 0.89% (n = 290,000); inhibition, % at 5.6 µM; purified VIM-2, nitrocefin hydrolysis, epi-absorbance fluorescence;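 active means inhibition above the mean of all tested compounds plus 3 SD, cutoff set per screening run, cut at about 7.5% in these data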;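 further: red hydrolysis product quenches plate fluorescence so inhibitors raise well fluorescence; 0% = enzyme with DMSO and 100% = DMSO without enzyme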
Mdm2 MdmX PPI: inhibitors of human Mdm2/MdmX interaction; SaOS-2 split-luciferase Mdm2/MdmX complementation, luminescence; inhibition, % at 8 µM; actives 3% (n = 330,000); O15151+Q00987;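 active means inhibition of at least 50% at 8 µM in the primary screen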
Target sequence (O15151 whole entry, looked up): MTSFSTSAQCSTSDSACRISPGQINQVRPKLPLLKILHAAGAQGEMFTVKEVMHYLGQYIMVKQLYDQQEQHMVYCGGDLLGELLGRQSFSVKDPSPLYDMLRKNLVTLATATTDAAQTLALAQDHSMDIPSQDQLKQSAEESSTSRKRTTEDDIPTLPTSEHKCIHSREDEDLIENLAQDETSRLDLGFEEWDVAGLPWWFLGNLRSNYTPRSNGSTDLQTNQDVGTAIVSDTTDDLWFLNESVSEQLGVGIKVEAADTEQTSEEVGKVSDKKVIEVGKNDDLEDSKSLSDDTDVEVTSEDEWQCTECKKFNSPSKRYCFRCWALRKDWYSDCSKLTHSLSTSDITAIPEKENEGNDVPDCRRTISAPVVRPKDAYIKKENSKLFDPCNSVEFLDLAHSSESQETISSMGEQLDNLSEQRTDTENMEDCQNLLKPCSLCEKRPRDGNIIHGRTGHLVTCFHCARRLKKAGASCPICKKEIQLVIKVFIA
Target sequence (Q00987 whole entry, looked up): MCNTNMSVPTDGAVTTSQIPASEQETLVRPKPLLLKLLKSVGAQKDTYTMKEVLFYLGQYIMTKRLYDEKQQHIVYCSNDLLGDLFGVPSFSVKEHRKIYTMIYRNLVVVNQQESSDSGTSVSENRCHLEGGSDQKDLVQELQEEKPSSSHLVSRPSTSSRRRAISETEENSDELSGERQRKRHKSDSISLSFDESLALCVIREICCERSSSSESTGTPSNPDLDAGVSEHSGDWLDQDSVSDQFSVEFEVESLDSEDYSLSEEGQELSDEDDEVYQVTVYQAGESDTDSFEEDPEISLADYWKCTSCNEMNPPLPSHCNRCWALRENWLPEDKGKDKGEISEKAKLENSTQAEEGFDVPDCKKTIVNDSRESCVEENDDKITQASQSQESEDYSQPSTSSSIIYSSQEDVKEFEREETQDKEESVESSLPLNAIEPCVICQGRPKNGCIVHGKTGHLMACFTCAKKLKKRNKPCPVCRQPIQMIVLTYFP
Jurkat NFkB inh: inhibitors of the PMA/ionomycin-induced NF-kB reporter in Jurkat cells; inhibition, % at 4 µM; AID 435003; PMA/ionomycin-induced NF-kB luciferase reporter, luminescence; actives 0.53% (n = 330,000); in the data active means inhibition above about 50%
697 NFkB inh: inhibitors of the PMA/ionomycin-induced NF-kB reporter in 697 B cells; inhibition, % at 4 µM; AID 435022; actives 0.33% (n = 330,000); 697 B-cell NF-kB luciferase reporter, 16 h; in the data active means inhibition above about 35%
Jurkat NFkB conf: lowers PMA/ionomycin-induced NF-kB signal in Jurkat cells; shares compounds with Jurkat NFkB inh; inhibition, % at 4 µM; actives 27% (n = 2,700); AID 435020; Jurkat NF-kB luciferase, 16 h;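 active means inhibition reaching about 45% at 4 µM in either replicate, limit read from the data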;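 further: plate controls were PMA/ionomycin stimulated DMSO wells for no effect and unstimulated DMSO wells for full effect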
697 NFkB conf: lowers PMA/ionomycin-induced NF-kB signal in 697 B cells; shares compounds with 697 NFkB inh; 697 B-cell NF-kB luciferase, 16 h; inhibition, % at 4 µM; actives 35% (n = 2,000); AID 449746; in the data active means inhibition mostly above about 28%, no sharp cut-off; inactive means mostly below about 22%
Mdm2 MdmX conf: confirmation of human Mdm2/MdmX interaction inhibitors | inhibition, % at 8 µM | actives 55% (n = 10,000) | Mdm2-MdmX binding, luminescent assay | shares compounds with Mdm2 MdmX PPI; in the data active means inhibition above about 40%
Full FLuc ctr: counter-screen for Mdm2/MdmX inhibitors: full-length luciferase; shares compounds with Mdm2 MdmX PPI; SaOS-2 full-length luciferase counterscreen, luminescence; inhibition, % at 8 µM; actives 77% (n = 6,200);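 active means mean inhibition at 8 µM reaching about 37%, which flags the compound as non-specific, limit read from the data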;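 further: p53-null SaOS-2 cells with luciferase driven by a doxycycline-inducible promoter; compound on cells about two nights before reading with doxycycline added after day one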
Starred values were filed as active, the others as inactive; i = inactive; ? = inconclusive; . = no result given.

SMILES | aSyn 5UTR inh | IMP-1 inhibitor | VIM-2 inhibitor | Mdm2 MdmX PPI | Jurkat NFkB inh | 697 NFkB inh | 697 NFkB conf | Mdm2 MdmX conf | Full FLuc ctr | others
C[C@@H]1O[C@@H](O[C@@H]2C=C3CC[C@@H]4C(CC[C@]5(C)[C@@H](c6ccc(=O)oc6)CC[C@]45O)[C@@]3(C)CC2)[C@H](O)[C@H](O)[C@H]1O (some centres not stated) | . | . | . | 87* | 100* | 90* | 99* | 70* | 17 | Jurkat NFkB conf=94*
Nc1ncnc2c1ccn2[C@@H]1O[C@H](CO)[C@@H](O)[C@H]1O | 107* | . | . | 100* | 86* | 75* | 98* | 100* | 50* | Jurkat NFkB conf=85*
COC(=O)C1=C(c2ccc(Cl)c(C(F)(F)F)c2)C[C@@H]2CC[C@H]1N2C(=O)NCCOc1ccccc1Cl | . | . | . | 27 | 13 | -8 | . | . | .
CCOP(=O)(OCC)C(NS(=O)(=O)c1ccccc1)C(Cl)(Cl)Cl (configuration not stated) | 8 | -4 | -2 | -9 | 4 | 3 | . | . | .
CN1C(=O)N(C)C(=O)C2(Cc3cc(NC(=O)c4ccc(F)cc4)ccc3N3CCCC32)C1=O (configuration not stated) | -3 | 0 | 0 | 9 | 2 | -14 | . | . | .
N#Cc1ccc(Cn2cc(C=O)c3ccccc32)cc1 | 50 | 1 | -1 | 11 | 10 | 22 | . | . | .
CCN(CC)S(=O)(=O)c1ccc(NN=C(C#N)C#N)cc1 | -13 | -4 | -3 | -2 | -6 | 7 | . | . | .
C[n+]1c(-c2ccccc2)cc(-c2ccc(O)cc2)cc1-c1ccccc1 | 6 | -3 | 3 | 16 | 2 | 17 | . | . | .
CC(=O)c1cn(Cc2ccccc2C#N)c2ccccc12 | -9 | -1 | -3 | -4 | 52* | 47* | 30* | . | . | Jurkat NFkB conf=55*
COc1cccc(OC)c1C(=O)Nc1nc(N)n(-c2ccccc2)n1 | 15 | -3 | -2 | 11 | -9 | 28 | . | . | .
CCN1/C(=C\C=C\C2=[N+](CC)c3ccccc3C2(C)C)C(C)(C)c2ccccc21 | 104* | 5.5* | 5 | 97* | 100* | -37 | . | 96* | 7 | Jurkat NFkB conf=80*
O=C1C2CCCN2C(c2ccc(Cl)cc2)N1c1ccccn1 (configuration not stated) | -10 | -3 | -3 | -10 | -6 | -4 | . | . | .
CCOc1ccc2oc(C(=O)NN3C(C)CCCC3C)c(C)c2c1 (configuration not stated) | 16 | 1 | 1 | 7 | 2 | 0 | . | . | .
COc1ccccc1-n1c(/C=C/c2ccccn2)nc2ccccc2c1=O | -11 | -4 | -1 | 47 | 7 | 18 | . | . | .
C=CCn1c(O)c(C(CC)=NC(C)c2ccccc2)c(=O)[nH]c1=O (configuration not stated) | 20 | -2 | 0 | 49 | -8 | 61* | 39* | . | .
Cc1cc(C)c2c(ccc3cccc[n+]32)c1 | -20 | . | . | 29 | 57* | -10 | . | . | . | Jurkat NFkB conf=39
N#Cc1cc2c(nc1SCC(=O)Nc1ccc(Cl)cc1)C1CCN2CC1 | -159 | -3 | -5 | -84 | -45 | -25 | . | . | .
CN(C)P(=O)(C(Cl)=C(N1CCCCC1)N1CCCCC1)N(C)C | 26 | -4 | -1 | -1 | -17 | 41* | 23 | . | .
COc1cc2c(cc1OC)[C@@H]1C(=O)c3ccc4c(c3O[C@@H]1CO2)C[C@H](C(C)C)O4 | 21 | 0 | 2 | 58* | 74* | 71* | 81* | 39 | 64* | Jurkat NFkB conf=78*
COc1cc2c(cc1OC)-c1c3c(cc4c1[C@@H](C2)N(C)CC4)OCO3 | -5 | -1 | 5 | 54* | 60* | -139 | . | 48* | 40* | Jurkat NFkB conf=31
C=C(C=O)CC1CC(O)[C@]2(C)OC3CC4OC5C[C@]6(C)O[C@]7(C)CCC8OC9C[C@]%10(C)OC%11C(C)=CC(=O)OC%11CC%10OC9C[C@@H](C)C8OC7CC6O[C@]5(C)CC5OC5C4OC3CC2O1 (some centres not stated) | 114* | -3 | -1 | 99* | 96* | -390 | 38* | 100* | 1 | Jurkat NFkB conf=96*
Cc1nc2cc(-c3cccc(F)c3)nn2c(C)c1CCC(=O)N1CCC2(CC1)OCCO2 | 77* | -3 | -3 | 4 | 18 | 36* | 36* | . | .
C[C@H]1CCCC(=O)CCC/C=C/c2cc(O)cc(O)c2C(=O)O1 | 4 | -1 | -2 | 22 | 6 | 1 | . | . | .
N=c1c2c(n(Cc3ccc(Cl)cc3Cl)c3c1CCC3)CCCC2 | 8 | -1 | 2 | 82* | 30 | 68* | 33* | 37 | 59*
CC(=O)OC(C)(C)/C=C/C(=O)C(C)(O)C1[C@H](O)C[C@@]2(C)C3CC=C4C(CC[C@@H](O)C4(C)C)[C@]3(CO)C(=O)C[C@]12C (some centres not stated) | 86* | -1 | -1 | 98* | 81* | -11 | . | 98* | 0 | Jurkat NFkB conf=25
SMILES | aSyn 5UTR inh | IMP-1 inhibitor | VIM-2 inhibitor | Mdm2 MdmX PPI | Jurkat NFkB inh | 697 NFkB inh | 697 NFkB conf | Mdm2 MdmX conf | Full FLuc ctr | others
Nc1ccccc1C(=O)OCCc1ccccc1 | . | . | . | -164 | -178 | -263 | -250 | . | . | Jurkat NFkB conf=-104
COC(=O)C1=C(c2cccc(NC(C)=O)c2)C[C@@H]2CC[C@H]1N2C | . | . | . | 28 | -10 | 16 | . | . | .
N[C@@H](Cc1c[nH]c2ccccc12)c1nnc(SCc2ccc(Cl)cc2)o1 | -12 | 1 | -2 | 0 | -2 | 5 | . | . | .
COC(=O)C(C)Oc1cc(C)cc2oc(=O)c3c(c12)CCC3 (configuration not stated) | 15 | -5 | 11* | 52* | 14 | 36* | 55* | 27 | .
C[C@H]1CCC/C=C/[C@@H]2C[C@H](O)C[C@H]2[C@H](O)/C=C/C(=O)O1 | . | . | . | 97* | 98* | 66* | 81* | 98* | 48* | Jurkat NFkB conf=-15
C[C@]12CC[C@H](O)CC1C(=O)CC1C2CC[C@@]2(C)C1CC[C@@H]2O (some centres not stated) | . | . | . | -39 | -14 | -16 | . | . | .
Cc1nn(Cc2ccccc2Cl)c(C)c1C(=O)OCC(=O)NC1CCCC(C)C1C (configuration not stated) | 32 | -4 | -2 | 17 | 0 | -6 | . | . | .
